Measured values reported in ChEMBL document CHEMBL2417369, “Synthesis and evaluation of heteroaryl substituted diazaspirocycles as scaffolds to probe the ATP-binding site of protein kinases” (Bioorg Med Chem, 2013).

Tests used:
[1] = target: Tyrosine-protein kinase ABL1 (Homo sapiens, UniProt P00519); experiment: Inhibition of ABL (unknown origin) at 30 uM by microfluidic mobility shift assay relative to control
Summary of the method: (§1)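 Single-point screen in a 24-enzyme kinase panel using a microfluidic assay. Each compound was tested at […] with ATP at roughly the Km for each enzyme. The pan-AGC inhibitor H-89 served as an internal control on every plate.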

Homo sapiens = species: Homo sapiens; experiment: Inhibition of PKA (unknown origin) at 30 uM by microfluidic mobility shift assay relative to control; summary of the method: as §1
[2] = target: Tyrosine-protein kinase Lck (Homo sapiens, UniProt P06239); experiment: Inhibition of LCK (unknown origin) at 30 uM by microfluidic mobility shift assay relative to control; summary of the method: as §1
[3] = target: Tyrosine-protein kinase Fyn (Homo sapiens, UniProt P06241); experiment: Inhibition of FYN (unknown origin) at 30 uM by microfluidic mobility shift assay relative to control; summary of the method: as §1
[4] = target: T1, Serine/threonine-protein kinase D2 (Homo sapiens) (UniProt Q9BZL6); experiment: Inhibition of PKD2 (unknown origin) at 30 uM by microfluidic mobility shift assay relative to control; summary of the method: as §1
T1 sequence (whole entry): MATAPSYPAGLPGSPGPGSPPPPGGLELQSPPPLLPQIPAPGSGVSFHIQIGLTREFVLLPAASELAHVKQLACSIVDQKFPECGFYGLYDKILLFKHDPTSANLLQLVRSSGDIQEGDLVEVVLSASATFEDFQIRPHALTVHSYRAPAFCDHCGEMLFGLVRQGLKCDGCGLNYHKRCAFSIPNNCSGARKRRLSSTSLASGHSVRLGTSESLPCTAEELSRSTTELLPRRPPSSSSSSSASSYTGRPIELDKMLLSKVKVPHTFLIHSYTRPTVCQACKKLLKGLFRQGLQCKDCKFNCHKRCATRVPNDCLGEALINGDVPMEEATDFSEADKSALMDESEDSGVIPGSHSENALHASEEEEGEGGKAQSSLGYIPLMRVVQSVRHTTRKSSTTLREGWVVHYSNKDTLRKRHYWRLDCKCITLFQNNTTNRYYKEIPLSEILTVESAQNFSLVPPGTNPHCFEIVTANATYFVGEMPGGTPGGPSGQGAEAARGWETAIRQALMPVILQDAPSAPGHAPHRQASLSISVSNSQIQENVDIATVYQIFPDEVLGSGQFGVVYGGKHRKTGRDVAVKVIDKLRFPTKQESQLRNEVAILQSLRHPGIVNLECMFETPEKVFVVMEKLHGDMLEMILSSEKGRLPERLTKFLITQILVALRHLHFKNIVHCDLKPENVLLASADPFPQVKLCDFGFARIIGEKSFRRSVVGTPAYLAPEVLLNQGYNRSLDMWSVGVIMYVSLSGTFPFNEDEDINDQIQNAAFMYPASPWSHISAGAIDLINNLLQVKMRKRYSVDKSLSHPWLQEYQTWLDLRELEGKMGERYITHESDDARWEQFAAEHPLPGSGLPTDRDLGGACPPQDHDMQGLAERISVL

[5] = target: Insulin receptor (Homo sapiens) (UniProt P06213); experiment: Inhibition of INSR (unknown origin) at 30 uM by microfluidic mobility shift assay relative to control; summary of the method: as §1
[6] = target: T2, Serine/threonine-protein kinase Chk1 (Homo sapiens) (UniProt O14757); experiment: Inhibition of CHK1 (unknown origin) at 30 uM by microfluidic mobility shift assay relative to control; summary of the method: as §1
T2 sequence (whole entry): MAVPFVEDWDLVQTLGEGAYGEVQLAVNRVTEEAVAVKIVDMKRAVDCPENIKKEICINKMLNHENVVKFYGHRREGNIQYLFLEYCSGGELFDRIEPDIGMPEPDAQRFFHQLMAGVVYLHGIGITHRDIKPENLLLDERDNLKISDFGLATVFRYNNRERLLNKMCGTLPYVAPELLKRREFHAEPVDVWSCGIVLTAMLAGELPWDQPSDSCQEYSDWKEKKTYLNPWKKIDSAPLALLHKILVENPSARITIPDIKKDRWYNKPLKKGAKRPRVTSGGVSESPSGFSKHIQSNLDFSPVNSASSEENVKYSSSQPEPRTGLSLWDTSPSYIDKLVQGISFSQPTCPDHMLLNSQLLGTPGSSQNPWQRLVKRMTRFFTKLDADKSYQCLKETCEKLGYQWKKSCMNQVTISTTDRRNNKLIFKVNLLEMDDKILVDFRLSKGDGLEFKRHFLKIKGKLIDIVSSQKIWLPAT

[7] = target: Glycogen synthase kinase-3 beta (Homo sapiens, UniProt P49841); experiment: Inhibition of GSK3beta (unknown origin) at 30 uM by microfluidic mobility shift assay relative to control; summary of the method: as §1
[8] = target: T3, MAP kinase-activated protein kinase 5 (Homo sapiens) (UniProt Q8IW41); experiment: Inhibition of MAPKAPK5 (unknown origin) at 30 uM by microfluidic mobility shift assay relative to control; summary of the method: as §1
T3 sequence (whole entry): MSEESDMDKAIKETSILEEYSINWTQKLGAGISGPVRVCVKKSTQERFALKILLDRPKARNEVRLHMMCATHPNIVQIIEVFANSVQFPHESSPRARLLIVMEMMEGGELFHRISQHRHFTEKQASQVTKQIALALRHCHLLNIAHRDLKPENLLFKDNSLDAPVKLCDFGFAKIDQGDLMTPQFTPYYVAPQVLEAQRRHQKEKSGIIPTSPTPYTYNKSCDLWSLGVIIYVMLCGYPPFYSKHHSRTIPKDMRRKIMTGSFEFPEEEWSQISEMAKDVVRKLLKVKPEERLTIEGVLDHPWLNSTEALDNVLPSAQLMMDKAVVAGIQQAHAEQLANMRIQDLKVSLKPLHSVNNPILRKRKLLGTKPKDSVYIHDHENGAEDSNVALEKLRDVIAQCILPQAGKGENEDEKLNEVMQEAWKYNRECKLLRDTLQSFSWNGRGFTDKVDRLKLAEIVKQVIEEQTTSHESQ

[9] = target: Mitogen-activated protein kinase 3 (Homo sapiens, UniProt P27361); experiment: Inhibition of ERK1 (unknown origin) at 30 uM by microfluidic mobility shift assay relative to control; summary of the method: as §1
[10] = target: RAC-beta serine/threonine-protein kinase (Homo sapiens, UniProt P31751); experiment: Inhibition of AKT2 (unknown origin) at 30 uM by microfluidic mobility shift assay relative to control; summary of the method: as §1
[11] = target: RAC-alpha serine/threonine-protein kinase (Homo sapiens, UniProt P31749); experiment: Inhibition of AKT1 (unknown origin) at 30 uM by microfluidic mobility shift assay relative to control; summary of the method: as §1
[12] = target: Serine/threonine-protein kinase Chk2 (Homo sapiens, UniProt O96017); experiment: Inhibition of CHK2 (unknown origin) at 30 uM by microfluidic mobility shift assay relative to control; summary of the method: as §1
Chain of Serine/threonine-protein kinase Chk2 (O96017 whole entry): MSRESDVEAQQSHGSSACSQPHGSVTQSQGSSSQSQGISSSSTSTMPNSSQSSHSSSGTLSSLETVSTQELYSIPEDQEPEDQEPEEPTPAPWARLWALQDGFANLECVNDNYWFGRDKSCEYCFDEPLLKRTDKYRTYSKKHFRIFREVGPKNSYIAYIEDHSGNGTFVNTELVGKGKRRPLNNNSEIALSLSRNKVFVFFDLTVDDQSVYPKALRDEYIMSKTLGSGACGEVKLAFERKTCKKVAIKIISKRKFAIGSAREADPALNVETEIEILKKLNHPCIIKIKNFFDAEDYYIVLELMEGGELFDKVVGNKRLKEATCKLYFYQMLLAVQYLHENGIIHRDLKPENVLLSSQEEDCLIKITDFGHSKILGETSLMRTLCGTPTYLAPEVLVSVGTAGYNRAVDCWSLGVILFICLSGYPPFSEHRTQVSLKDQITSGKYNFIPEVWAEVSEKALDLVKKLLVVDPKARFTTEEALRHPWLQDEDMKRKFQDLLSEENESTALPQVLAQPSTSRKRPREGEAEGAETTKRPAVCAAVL

Chain of Glycogen synthase kinase-3 beta (P49841 whole entry, looked up): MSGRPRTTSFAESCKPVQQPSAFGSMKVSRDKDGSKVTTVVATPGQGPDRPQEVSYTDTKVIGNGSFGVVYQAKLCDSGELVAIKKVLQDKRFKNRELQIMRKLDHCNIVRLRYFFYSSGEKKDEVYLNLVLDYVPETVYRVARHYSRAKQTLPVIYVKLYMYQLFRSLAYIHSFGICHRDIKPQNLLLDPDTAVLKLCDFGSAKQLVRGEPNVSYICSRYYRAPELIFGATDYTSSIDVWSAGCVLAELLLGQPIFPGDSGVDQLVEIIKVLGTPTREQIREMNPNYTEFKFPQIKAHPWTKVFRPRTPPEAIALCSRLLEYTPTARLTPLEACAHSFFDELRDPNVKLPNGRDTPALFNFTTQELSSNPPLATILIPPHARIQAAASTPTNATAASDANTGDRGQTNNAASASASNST
Chain of Tyrosine-protein kinase Fyn (P06241 2-537 limits assumed): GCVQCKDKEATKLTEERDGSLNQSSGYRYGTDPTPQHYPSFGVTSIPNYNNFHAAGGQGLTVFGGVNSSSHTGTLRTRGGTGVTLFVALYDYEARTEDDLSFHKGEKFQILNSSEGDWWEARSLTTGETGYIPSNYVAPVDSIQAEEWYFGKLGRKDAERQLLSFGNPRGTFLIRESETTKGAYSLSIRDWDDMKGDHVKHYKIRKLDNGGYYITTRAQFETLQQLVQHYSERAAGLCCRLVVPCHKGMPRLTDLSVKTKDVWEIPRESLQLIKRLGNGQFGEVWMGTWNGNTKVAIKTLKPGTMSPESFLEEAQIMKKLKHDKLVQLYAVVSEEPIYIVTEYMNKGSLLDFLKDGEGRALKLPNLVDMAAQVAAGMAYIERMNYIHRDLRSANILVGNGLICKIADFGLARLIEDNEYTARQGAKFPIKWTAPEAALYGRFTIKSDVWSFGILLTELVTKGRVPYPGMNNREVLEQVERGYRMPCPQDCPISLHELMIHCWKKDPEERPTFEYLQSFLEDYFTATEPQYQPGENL
Chain of Mitogen-activated protein kinase 3 (P27361 whole entry): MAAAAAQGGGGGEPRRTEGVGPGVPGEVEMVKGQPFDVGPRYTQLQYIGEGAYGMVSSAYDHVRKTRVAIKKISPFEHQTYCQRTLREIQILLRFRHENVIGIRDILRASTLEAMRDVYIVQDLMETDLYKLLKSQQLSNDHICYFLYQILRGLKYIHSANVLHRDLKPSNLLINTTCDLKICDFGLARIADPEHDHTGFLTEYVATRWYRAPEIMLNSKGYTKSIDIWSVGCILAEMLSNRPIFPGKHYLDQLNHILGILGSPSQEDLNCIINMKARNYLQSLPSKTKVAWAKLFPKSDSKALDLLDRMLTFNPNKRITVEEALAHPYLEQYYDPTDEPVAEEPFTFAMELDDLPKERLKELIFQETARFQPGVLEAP
Chain of Tyrosine-protein kinase ABL1 (P00519 whole entry): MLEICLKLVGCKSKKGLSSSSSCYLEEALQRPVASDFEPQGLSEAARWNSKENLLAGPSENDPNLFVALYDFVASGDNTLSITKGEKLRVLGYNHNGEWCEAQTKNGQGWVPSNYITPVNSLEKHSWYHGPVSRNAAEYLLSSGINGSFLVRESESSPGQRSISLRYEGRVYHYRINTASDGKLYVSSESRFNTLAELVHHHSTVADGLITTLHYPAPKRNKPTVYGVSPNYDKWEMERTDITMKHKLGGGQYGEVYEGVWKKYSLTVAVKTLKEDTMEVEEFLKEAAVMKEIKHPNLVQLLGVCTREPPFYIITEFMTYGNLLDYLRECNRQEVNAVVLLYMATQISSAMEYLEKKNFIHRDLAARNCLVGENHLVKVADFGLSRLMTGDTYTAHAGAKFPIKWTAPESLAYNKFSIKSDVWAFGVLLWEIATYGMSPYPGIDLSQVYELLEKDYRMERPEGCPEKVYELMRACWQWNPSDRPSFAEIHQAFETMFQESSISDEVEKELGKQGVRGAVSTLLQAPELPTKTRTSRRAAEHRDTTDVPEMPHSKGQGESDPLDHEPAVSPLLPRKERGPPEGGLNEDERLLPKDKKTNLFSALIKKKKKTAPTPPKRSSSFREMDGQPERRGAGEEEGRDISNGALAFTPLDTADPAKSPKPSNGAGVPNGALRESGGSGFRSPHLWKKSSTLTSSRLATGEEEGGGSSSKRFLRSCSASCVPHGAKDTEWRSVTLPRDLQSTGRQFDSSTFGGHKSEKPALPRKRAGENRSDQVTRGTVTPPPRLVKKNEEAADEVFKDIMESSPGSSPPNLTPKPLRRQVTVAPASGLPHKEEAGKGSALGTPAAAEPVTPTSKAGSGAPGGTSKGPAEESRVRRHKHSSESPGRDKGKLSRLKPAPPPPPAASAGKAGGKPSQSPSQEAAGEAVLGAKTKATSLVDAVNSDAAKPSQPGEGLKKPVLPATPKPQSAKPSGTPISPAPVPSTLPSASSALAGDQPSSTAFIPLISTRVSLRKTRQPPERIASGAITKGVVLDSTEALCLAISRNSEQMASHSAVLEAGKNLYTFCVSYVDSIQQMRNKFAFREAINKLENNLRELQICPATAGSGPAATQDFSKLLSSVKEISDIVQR
Chain of Tyrosine-protein kinase Lck (P06239 2-509 limits assumed): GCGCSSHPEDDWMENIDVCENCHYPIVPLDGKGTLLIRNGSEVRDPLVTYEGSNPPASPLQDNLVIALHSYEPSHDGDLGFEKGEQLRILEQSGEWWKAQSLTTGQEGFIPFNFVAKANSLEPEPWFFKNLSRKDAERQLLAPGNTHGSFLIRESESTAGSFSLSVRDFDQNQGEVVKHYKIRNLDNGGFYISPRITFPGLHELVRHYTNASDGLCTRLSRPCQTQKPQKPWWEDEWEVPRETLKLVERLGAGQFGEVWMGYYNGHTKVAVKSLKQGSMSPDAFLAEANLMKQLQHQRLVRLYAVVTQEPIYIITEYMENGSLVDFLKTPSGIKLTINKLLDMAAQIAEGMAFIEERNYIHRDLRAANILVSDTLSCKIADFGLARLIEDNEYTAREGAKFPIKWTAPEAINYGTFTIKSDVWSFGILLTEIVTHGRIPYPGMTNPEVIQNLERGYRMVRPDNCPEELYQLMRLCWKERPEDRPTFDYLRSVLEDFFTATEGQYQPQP
Chain of Insulin receptor (Homo sapiens) (P06213 28-758 limits assumed): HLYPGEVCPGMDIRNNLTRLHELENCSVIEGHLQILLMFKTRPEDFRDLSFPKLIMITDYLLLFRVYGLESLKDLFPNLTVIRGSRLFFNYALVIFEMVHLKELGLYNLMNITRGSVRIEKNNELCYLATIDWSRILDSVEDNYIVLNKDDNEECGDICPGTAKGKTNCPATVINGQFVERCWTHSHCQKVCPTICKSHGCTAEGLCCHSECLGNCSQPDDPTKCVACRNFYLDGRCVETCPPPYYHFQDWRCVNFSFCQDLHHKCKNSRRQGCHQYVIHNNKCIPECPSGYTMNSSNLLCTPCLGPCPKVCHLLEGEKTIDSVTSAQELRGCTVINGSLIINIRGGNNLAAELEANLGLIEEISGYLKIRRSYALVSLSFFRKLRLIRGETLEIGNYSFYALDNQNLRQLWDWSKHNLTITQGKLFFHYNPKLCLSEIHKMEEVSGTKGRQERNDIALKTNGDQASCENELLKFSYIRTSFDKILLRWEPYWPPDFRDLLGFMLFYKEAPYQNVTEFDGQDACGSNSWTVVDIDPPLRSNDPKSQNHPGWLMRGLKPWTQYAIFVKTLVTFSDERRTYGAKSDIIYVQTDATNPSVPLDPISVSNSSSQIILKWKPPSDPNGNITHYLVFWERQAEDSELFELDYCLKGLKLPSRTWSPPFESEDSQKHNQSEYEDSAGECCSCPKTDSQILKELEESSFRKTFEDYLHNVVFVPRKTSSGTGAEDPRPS
Chain of Insulin receptor (Homo sapiens) (P06213 763-1382 limits assumed): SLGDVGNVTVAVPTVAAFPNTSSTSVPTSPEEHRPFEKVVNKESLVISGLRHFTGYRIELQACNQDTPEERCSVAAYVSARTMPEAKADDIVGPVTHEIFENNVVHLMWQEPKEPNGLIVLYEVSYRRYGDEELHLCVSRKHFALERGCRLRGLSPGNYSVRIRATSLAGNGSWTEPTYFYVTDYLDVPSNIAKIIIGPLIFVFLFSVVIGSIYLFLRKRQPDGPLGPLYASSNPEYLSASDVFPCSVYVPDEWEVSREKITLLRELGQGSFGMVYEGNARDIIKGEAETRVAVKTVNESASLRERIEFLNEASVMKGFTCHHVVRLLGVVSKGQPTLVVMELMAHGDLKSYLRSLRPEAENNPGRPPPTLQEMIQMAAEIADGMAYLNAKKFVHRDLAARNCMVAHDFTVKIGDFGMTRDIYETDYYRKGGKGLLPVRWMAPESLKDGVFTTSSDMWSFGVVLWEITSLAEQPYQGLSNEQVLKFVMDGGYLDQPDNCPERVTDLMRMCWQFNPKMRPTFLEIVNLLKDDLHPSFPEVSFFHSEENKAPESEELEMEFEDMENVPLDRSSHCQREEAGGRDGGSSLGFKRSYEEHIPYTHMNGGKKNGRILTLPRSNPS

| SMILES | inhibition [1] [%] | inhibition (Homo sapiens) [%] | inhibition [2] [%] | inhibition [3] [%] | inhibition [4] [%] | inhibition [5] [%] | inhibition [6] [%] | inhibition [7] [%] | inhibition [8] [%] | inhibition [9] [%] | inhibition [10] [%] | inhibition [11] [%] | inhibition [12] [%] |
| --- | --- | --- | --- | --- | --- | --- | --- | --- | --- | --- | --- | --- | --- |
| O=S(=O)(c1cccc2cnccc12)N1CCC2(CCC(O)CN2)CC1 (racemic) | 17 | 90 | 19 | 17 | 64 | 0 | 0 | 80 | 49 | 17 | 14 | 21 | 59 |
| c1nc(N2CCC3(CCCOC3)CC2)c2nc[nH]c2n1 | 33 | 67 | 37 | 36 | 17 | 2 | 26 | 66 | 9 | 41 | 6 | 25 | 28 |
| c1ccc(CC2CCNC3(CCN(c4ncnc5[nH]cnc45)CC3)C2)cc1 (racemic) | 16 | 101 | 60 | 28 | 84 | 0 | 84 | 21 | 8 | 66 | 98 | 101 | 98 |
| O=S(=O)(c1cccc2cnccc12)N1CCC2(CCCN2)CC1 | 9 | 92 | 6 | 5 | 81 | 0 | 10 | 20 | 15 | 6 | 11 | 28 | 50 |
| O=S(=O)(c1cccc2cnccc12)N1CCC2(CCNC2)CC1 | 0 | 76 | 10 | 1 | 19 | 4 | 46 | 1 | 18 | 14 | 17 | 18 | 59 |
| c1nc(N2CCCC23CCNCC3)c2nc[nH]c2n1 | 8 | 39 | 9 | 14 | 8 | 9 | 8 | 43 | 8 | 13 | 0 | 12 | 26 |
| c1nc(N2CCCC3(CCCNC3)C2)c2nc[nH]c2n1 (configuration not stated) | 5 | 89 | 7 | 8 | 7 | 4 | 37 | 15 | 8 | 19 | 37 | 77 | 26 |
| O=S(=O)(c1cccc2cnccc12)N1CCCC2(CCCNC2)C1 (configuration not stated) | 7 | 79 | 17 | 14 | 18 | 5 | 94 | 14 | 5 | 6 | 12 | 30 | 23 |
| c1nc(N2CCC3(CCCCO3)CC2)c2nc[nH]c2n1 | 36 | 77 | 52 | 97 | 40 | 12 | 22 | 56 | 24 | 31 | 10 | 26 | 47 |
| CNC(=O)C1CCC2(CCN(c3ncnc4[nH]cnc34)CC2)NC1 (racemic) | 23 | 95 | 31 | 8 | 35 | 16 | 70 | 17 | 21 | 30 | 41 | 83 | 34 |
| O=S(=O)(c1cccc2cnccc12)N1CCCC12CCNCC2 | 0 | 77 | 6 | 1 | 2 | 3 | 15 | 9 | 7 | 7 | 13 | 27 | 12 |
| NC1(Cc2ccccc2)CCN(c2ncnc3[nH]cnc23)CC1 | 45 | 96 | 71 | 39 | 53 | 0 | 62 | 53 | 40 | 41 | 74 | 93 | 74 |
| c1nc(N2CCC3(CCNC3)CC2)c2nc[nH]c2n1 | 80 | 99 | 86 | 84 | 80 | 6 | 84 | 39 | 41 | 39 | 70 | 94 | 64 |
| c1ccc(C2CCNC3(CCN(c4ncnc5[nH]cnc45)CC3)C2)cc1 (racemic) | 39 | 100 | 73 | 56 | 71 | 2 | 77 | 20 | 18 | 39 | 89 | 99 | 75 |
